The values that follow come from ChEMBL document CHEMBL3045023, “Design, synthesis, and antiviral activity evaluation of phenanthrene-based antofine derivatives” (2012).

Format in all cases: functional
For test [1], the system named is Tobacco mosaic virus. Put plainly: Antiviral activity against Tobacco mosaic virus (TMV) assessed as inhibition of viral growth at 1 ug/mL. The note with it: read-out: GI.
Test [2] relates to Tobacco mosaic virus. Put plainly: Antiviral activity against Tobacco mosaic virus (TMV) inoculation on Nicotiana tabacum L. whole leaves assessed as virus infection protective effect at 500 ug/mL measured 3 to 4 days post inoculation. In outline:
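On N. tabacum L. leaves of the same age, compound was smeared on the left half and solvent on the right half as control. After 12 h, leaves were dusted with silicon carbide, brush-inoculated with TMV (6 × 10−3 mg/mL), then washed. Local lesions were counted 3–4 days later, in triplicate. Inhibition % was calculated from average lesion numbers versus control.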

In test [3] the test system is Tobacco mosaic virus. Put plainly: Antiviral activity against Tobacco mosaic virus (TMV) inoculation on Nicotiana tabacum L. whole leaves assessed as virus infection curative effect at 500 ug/mL measured 3 to 4 days post inoculation. A digest of the protocol:
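Whole N. tabacum L. leaves of the same age were inoculated with TMV (6.0 × 10−3 mg/mL), then washed and dried. Compound was then smeared on the left half and solvent on the right half as control. Local lesions were counted 3–4 days post-inoculation, in triplicate. Inhibition % was calculated from average lesion numbers versus control.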

The subject of test [4] is Tobacco mosaic virus. Put plainly: Antiviral activity against Tobacco mosaic virus (TMV) inoculation on Nicotiana tabacum L. whole leaves assessed as virus inactivation effect at 500 ug/mL measured 3 to 4 days post inoculation. In outline:
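TMV was mixed with an equal volume of compound solution for 30 min. The mixture was inoculated on the left half of N. tabacum L. leaves, and virus mixed with solvent on the right half as control. Local lesions were recorded 3–4 days post-inoculation, in triplicate. Inhibition % was calculated from average lesion numbers versus control.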

Test [5] has as its system Tobacco mosaic virus. Put plainly: Antiviral activity against Tobacco mosaic virus (TMV) assessed as inhibition of viral growth at 500 ug/mL. The note with it: read-out: GI. A digest of the protocol: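 Leaves of 5–6-growth-stage tobacco were rub-inoculated with TMV juice (5.88 × 10−2 μg/mL), then cut into halves along the main vein. One half was immersed in 500 μg/mL compound and the other in double-distilled water, each for 20 min. Halves were cultured at 25 °C for 72 h, with at least 3 replicates. Inhibition % = (control − treated average lesion number)/control × 100.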

Molecules are shown by their SMILES.

`COc1ccc2c3c(c4cc(OC)c(OC)cc4c2c1)C[C@H]1CCCN1C3` [(-)-ANTOFINE]: the inhibition of growth at 1 µg/mL in test [1] was found to be 63%.
In the case of `COc1ccc2c(Br)c(CN3CCC[C@H]3C#N)c3cc(OC)c(OC)cc3c2c1`, the Activity in test [2] is reported as 24.5%; in test [3], 18.9%; in test [4], 27.7%. For the same compound, the inhibition of growth at 500 µg/mL in test [5] is 20.9%.
On the same counts, the results for `CCN(CC)C(=O)[C@H]1CCCN1Cc1c(Br)c2ccc(OC)cc2c2cc(OC)c(OC)cc12` are 27.1%, 31.6%, 26.9% and 35.6%.
The corresponding values for `CCN(CC)C(=O)c1cccn1Cc1c(Br)c2cc(OC)c(OC)cc2c2cc(OC)c(OC)cc12` are 13.1%, 10.6%, 20% and 18.2%.
The corresponding values for `CCN(CC)C(=O)[C@H]1CCCN1Cc1c(Br)c2cc(OC)c(OC)cc2c2c(Br)c(OC)ccc12` are 39.2%, 35.8%, 30.2% and 42.6%.
Turning to `COc1cc2cc(C(=O)N3CCC[C@H]3C=O)c3cc(OC)c(OC)cc3c2cc1OC`, the Activity in test [2] was 21.4%; in test [3], 20.3%; in test [4], 15.2%. For the same compound, the inhibition of growth at 500 µg/mL in test [5] came to 22.2%.
The corresponding values for `CCN(CC)C(=O)[C@H]1CCCN1Cc1c(Br)c2cc(OC)c(OC)cc2c2cc(OC)ccc12` are 33.1%, 31.4%, 27.6% and 35.7%.
On the same counts, the results for `CCN(CC)C(=O)[C@H]1CCCN1Cc1c(Br)c2ccc(OC)c(Br)c2c2cc(OC)c(OC)cc12` are 20.3%, 13.3%, 10.4% and 22.4%.
The corresponding values for `COC(=O)[C@@H]1CCCN1C(=O)/C(=C/c1ccc(OC)c(OC)c1)c1ccc(OC)c(OC)c1` are 23.6%, 17.2%, 21.1% and 17.5%.
Consider `COc1cc2c(Br)c(CN3CCC[C@H]3C#N)c3cc(OC)c(OC)cc3c2cc1OC`, for which the Activity was determined as 33.3% in test [2], 18.2% in test [3] and 10.3% in test [4]. In addition, the inhibition of growth at 500 µg/mL in test [5] stood at 24.7%.
Turning to `NC(=O)c1ncn([C@@H]2O[C@H](CO)[C@@H](O)[C@H]2O)n1` [RIBAVIRIN], the Activity is reported as 34.2% in test [2], 34.5% in test [3] and 32.1% in test [4]. In addition, the inhibition of growth at 500 µg/mL in test [5] was 38.5%.
The corresponding values for `CCN(CC)C(=O)[C@H]1CCCCN1Cc1c(Br)c2cc(OC)c(OC)cc2c2cc(OC)c(OC)cc12` are 21.7%, 14.2%, 13.7% and 23.5%.
The corresponding values for `COc1cc2c(Br)c(CN3CCC[C@H]3C(N)=O)c3cc(OC)c(OC)cc3c2cc1OC` are 39.5%, 36.6%, 42.1% and 44.3%.
The corresponding values for `COc1cc2c(Br)c(CN3CCC[C@@H]3C(N)=O)c3cc(OC)c(OC)cc3c2cc1OC` are 15.3%, 12.2%, 0% and 10.5%.
For the compound `COc1cc2cc(C(=O)O)c3cc(OC)c(OC)cc3c2cc1OC`, the Activity was determined as 4.8% in test [2], 3.6% in test [3] and 4.2% in test [4]. In addition, in test [5], the inhibition of growth at 500 µg/mL came to 0%.
As to `COc1ccc(/C=C(/C(=O)O)c2ccc(OC)c(OC)c2)cc1OC`, the Activity in test [2] was 1.9%; in test [3], 2.7%; in test [4], 4.1%. Also, the inhibition of growth at 500 µg/mL in test [5] was determined as 2.3%.
Turning to `COc1cc2c3c(c4ccc(O)cc4c2cc1OC)CN1CCC[C@@H]1C3`, the inhibition of growth at 1 µg/mL in test [1] amounted to 70%.
